Values after ≈ are worked out from the molar mass of the structure shown.
Key:
[1] = molecular target: T1, Ribonuclease P protein component (Staphylococcus aureus, UniProt P0A0H5); test: Inhibition of Staphylococcus aureus RnpA-mediated mRNA degradation after 15 to 30 mins by ethidium bromide staining based agarose gel electrophoresis
T1 sequence (P0A0H5 whole entry): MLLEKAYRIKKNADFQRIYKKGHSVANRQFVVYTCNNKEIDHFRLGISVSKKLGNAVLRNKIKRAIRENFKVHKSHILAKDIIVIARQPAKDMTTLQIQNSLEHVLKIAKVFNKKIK
Procedure, shortened: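 Recombinant S. aureus RnpA (≥97% purity) tested for inhibition of in vitro mRNA degradation.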

[2] = Inhibition of Staphylococcus aureus RnpA/RnpB-mediated tRNA cleavage after 15 mins by ethidium bromide staining based polyacrylamide gel electrophoresis
Procedure, shortened: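 RNase P reconstituted from equimolar S. aureus RnpA and rnpB; inhibition of in vitro tRNA maturation (cleavage) measured.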

[3] = tested on: HepG2; test: Cytotoxicity against human HepG2 cells assessed as reduction in cell viability after 24 hrs by MTT assay; assay type: cell-based; settings: hepg2, 24 h
Procedure, shortened: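 Human HepG2 hepatocytes; overt cytotoxicity measured by MTT method. Value reported as the lowest concentration causing cytotoxicity.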

[4] = tested on: Staphylococcus aureus; test: Antibacterial activity against Staphylococcus aureus UAMS-1 after 18 hrs by Mueller-Hinton broth analysis; assay type: functional; settings: UAMS-1, 18 h
Procedure, shortened: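 S. aureus UAMS-1, a methicillin-sensitive osteomyelitis clinical isolate, tested by CLSI broth method in 96-well format. MIC taken as the lowest compound concentration with no visible growth.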

[5] = tested on: Staphylococcus aureus; test: Potentiation of mupirocin-induced antibacterial activity against Staphylococcus aureus UAMS-1 assessed as fractional inhibitory concentration index at 8 ug/ml by checkerboard assay; assay type: functional
Procedure, shortened: (§1)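 Checkerboard assay: wells seeded with 1 × 10^5 CFU ml-1 S. aureus UAMS-1. Test compound in 2-fold steps (0, 0.5, 1, 2, 4, 8, 16, 32 µg/mL) crossed with mupirocin (0, 0.03125, 0.0625, 0.125 µg/mL). Plates incubated 18 h at 37 °C, then growth read. FICI = (MIC compound combined / MIC alone) + (MIC mupirocin combined / MIC mupirocin alone).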

[6] = tested on: Staphylococcus aureus; test: Potentiation of mupirocin-induced antibacterial activity against Staphylococcus aureus UAMS-1 assessed as mupirocin MIC at 8 ug/ml by checkerboard assay (reference value: 0.125 microg/ml); assay type: functional; procedure, shortened: as §1
[7] = tested on: Staphylococcus aureus; test: Potentiation of mupirocin-induced antibacterial activity against Staphylococcus aureus UAMS-1 assessed as fractional inhibitory concentration index at 4 ug/ml by checkerboard assay; assay type: functional; procedure, shortened: as §1
[8] = tested on: Staphylococcus aureus; test: Potentiation of mupirocin-induced antibacterial activity against Staphylococcus aureus UAMS-1 assessed as fractional inhibitory concentration index at 0.5 ug/ml by checkerboard assay; assay type: functional; procedure, shortened: as §1
[9] = tested on: Staphylococcus aureus; test: Potentiation of mupirocin-induced antibacterial activity against Staphylococcus aureus UAMS-1 assessed as mupirocin MIC at 4 ug/ml by checkerboard assay (reference value: 0.125 microg/ml); assay type: functional; procedure, shortened: as §1
[10] = tested on: Staphylococcus aureus; test: Potentiation of mupirocin-induced antibacterial activity against Staphylococcus aureus UAMS-1 assessed as fractional inhibitory concentration index at 16 ug/ml by checkerboard assay; assay type: functional; procedure, shortened: as §1
[11] = tested on: Staphylococcus aureus; test: Potentiation of mupirocin-induced antibacterial activity against Staphylococcus aureus UAMS-1 assessed as mupirocin MIC at 2 ug/ml by checkerboard assay (reference value: 0.125 microg/ml); assay type: functional; procedure, shortened: as §1
[12] = tested on: Staphylococcus aureus; test: Potentiation of mupirocin-induced antibacterial activity against Staphylococcus aureus UAMS-1 assessed as mupirocin MIC at 1 ug/ml by checkerboard assay (reference value: 0.125 microg/ml); assay type: functional; procedure, shortened: as §1
[13] = tested on: Staphylococcus aureus; test: Potentiation of mupirocin-induced antibacterial activity against Staphylococcus aureus UAMS-1 assessed as fractional inhibitory concentration index at 1 ug/ml by checkerboard assay; assay type: functional; procedure, shortened: as §1

Compound | IC50 [1] [µM] | IC50 [2] [µM] | MIC [4] [µg/mL] | MTC [3] [µg/mL] | other results
CC(C)c1ccc(OCC(=O)NNC(=S)NC(=O)c2ccoc2)cc1 | 250 | 150 |  | 16 | 
Cc1cc(/C=C(/C#N)C(=O)Nc2cccc(Br)c2)c(C)n1-c1ccc(C(=O)O)cc1 | 100 | 175 | 32 (≈ 68.9 µM) | 25 | 
CC(C)c1ccc(OCC(=O)NNC(=S)NC(=O)c2c[nH]c3ccccc23)cc1 |  | 90 |  | > 128 | fractional inhibitory concentration index (FICI) [5]: 0.5; MIC [6]: 0.0625 µg/mL
CC(C)c1ccc(OCC(=O)NNC(=S)NC(=O)c2cc3ccccc3s2)cc1 |  | 100 |  | 512 | 
Cc1ccoc1C(=O)NC(=S)NNC(=O)COc1ccc(C(C)C)cc1 |  | 150 |  | > 128 | 
CC(C)c1ccc(OCC(=O)NNC(=S)NC(=O)c2cc3ccccc3o2)cc1 |  | 1 | 32 (≈ 77.8 µM) | > 128 | fractional inhibitory concentration index (FICI) [7]: 0.25; MIC [6]: 0.0312 µg/mL; fractional inhibitory concentration index (FICI) [8]: 0.508
Cc1ccc(C(=O)NC(=S)NNC(=O)COc2ccc(C(C)C)cc2)o1 |  | 105 |  | > 128 | MIC [9]: 0.0312 µg/mL; fractional inhibitory concentration index (FICI) [7]: 0.5; fractional inhibitory concentration index (FICI) [8]: 0.53
CC(C)c1ccc(OCC(=O)NNC(=S)NC(=O)c2ccco2)cc1 |  | 140 | 16 (≈ 44.3 µM) | > 128 | MIC [9]: 0.0625 µg/mL; fractional inhibitory concentration index (FICI) [7]: 0.49
COc1ccc2[nH]c(C(=O)NC(=S)NNC(=O)COc3ccc(C(C)C)cc3)cc2c1 |  |  |  | 32 | 
COc1ccc2cc(C(=O)NC(=S)NNC(=O)COc3ccc(C(C)C)cc3)[nH]c2c1 | 50 |  | > 256 | > 512 | 
CC(C)c1ccc(OCC(=O)NNC(=S)NC(=O)c2cccnc2)cc1 |  | 160 |  | > 256 | 
CC(C)c1ccc(OCC(=O)NNC(=S)NC(=O)c2ccno2)cc1 |  | > 500 |  | > 128 | 
CC(C)c1ccc(OCC(=O)NNC(=S)NC(=O)Cc2ccco2)cc1 | 25 |  |  | 32 | 
CC(C)c1ccc(OCC(=O)NNC(=S)NC(=O)c2ccsc2)cc1 |  | 395 |  | > 256 | 
CC(C)c1ccc(OCC(=O)NNC(=S)NC(=O)c2ccccc2)cc1 | > 500 | 350 | 64 (≈ 172 µM) | 512 | 
CC(C)c1ccc(OCC(=O)NNC(=S)NC(=O)c2nc3ccccc3[nH]2)cc1 |  | 90 |  | 512 | 
CC(C)c1ccc(OCC(=O)NNC(=S)NC(=O)c2cnco2)cc1 |  | 50 |  | 64 | 
CC(C)c1ccc(OCC(=O)NNC(=S)NC(=O)c2cc3cc(Cl)ccc3[nH]2)cc1 |  | 100 |  | 256 | 
CC(C)c1ccc(OCC(=O)NNC(=S)NC(=O)c2cc3ccccc3n2C)cc1 |  | 50 |  | > 256 | 
CC(C)c1ccc(OCC(=O)NNC(=S)NC(=O)c2ccncc2)cc1 |  | 150 |  | > 512 | 

More lines, main results first:

IC50 [1] [µM] | IC50 [2] [µM] | MIC [4] [µg/mL] | Compound | MTC [3] [µg/mL] | other results
< 50 | < 50 |  | CC(C)c1ccc(OCC(=O)NNC(=S)NC(=O)c2cc3cc(F)ccc3[nH]2)cc1 | 256 | 
 | 1 |  | CC(C)c1ccc(OCC(=O)NNC(=S)NC(=O)c2ccccn2)cc1 | > 128 | fractional inhibitory concentration index (FICI) [5]: 0.5; fractional inhibitory concentration index (FICI) [10]: 0.625; MIC [6]: 0.0625 µg/mL; fractional inhibitory concentration index (FICI) [8]: 0.516
 | 40 |  | CC(C)c1ccc(OCC(=O)NNC(=S)NC(=O)c2ccc(Br)o2)cc1 | > 128 | fractional inhibitory concentration index (FICI) [5]: 0.375; MIC [11]: 0.0625 µg/mL; fractional inhibitory concentration index (FICI) [8]: 0.516
 | 32 |  | CC(C)c1ccc(OCC(=O)NNC(=S)NC(=O)/C=C/c2ccco2)cc1 | > 256 | 
 | 26 | > 256 | CC(C)c1ccc(OCC(=O)NNC(=S)NC(=O)/C=C/c2cc3ccccc3o2)cc1 | 256 | 
40 | 50 | 64 (≈ 146 µM) | CC(C)c1ccc(OCC(=O)NNC(=S)NC(=O)c2ccc(-c3ccccc3)o2)cc1 | 64 | 
> 250 | 25 | 128 (≈ 311 µM) | CC(C)c1ccc(OCC(=O)NNC(=S)NC(=O)c2coc3ccccc23)cc1 | 128 | 
 | 0.5 |  | CC(C)c1ccc(OCC(=O)NNC(=S)NC(=O)c2cc3ccccc3[nH]2)cc1 | > 256 | MIC [12]: 0.0625 µg/mL; fractional inhibitory concentration index (FICI) [13]: 0.56
> 250 | 25 | 16 (≈ 44.4 µM) | CC(C)c1ccc(OCC(=O)NNC(=S)NC(=O)c2ccc[nH]2)cc1 | 16 | 
250 | 25 | 64 (≈ 170 µM) | CC(C)c1ccc(OCC(=O)NNC(=S)NC(=O)c2cccs2)cc1 | > 256 | 
 | < 50 |  | CC(C)c1ccc(OCC(=O)NNC(=S)NC(=O)c2cc3ccc(Cl)cc3[nH]2)cc1 | 32 | 
